Among the data in ChEMBL document CHEMBL2380239, “Novel ROS-activated agents utilize a tethered amine to selectively target acute myeloid leukemia” (Bioorg Med Chem Lett, 2013) are GI50 and IC50 values, retold here.

The GI50 is the concentration giving 50% growth inhibition. A high value points to less potent growth inhibition. A word on the IC50: it is the concentration that gives 50% inhibition. A higher IC50 goes with weaker potency.

The test system of one assay is OVCAR-4. Nature of the assay: Growth inhibition of human OVCAR4 cells after 48 hrs by sulforhodamine B assay. It counts as functional. The following applies: OVCAR-4, 48 h. Put shortly:
(§1)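 Run in the National Cancer Institute 60-cell-line panel screen. Viability was read by sulforhodamine B staining of total protein content, so it reflects cell number rather than metabolic activity. Values are reported as GI50.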
Background: The SRB assay estimates cell density from bound dye.

In another assay the test system is HeLa. Nature of the assay: Cytotoxicity against human HeLa cells after 48 hrs by MTT assay. It counts as functional, cell-based. In general terms: Tetrazolium assays rely on reduction of a dye to a coloured formazan, in cell work by metabolically active cells.
The next assay concerns HCT-15. The assay is described as follows: Growth inhibition of human HCT15 cells after 48 hrs by sulforhodamine B assay. It counts as functional. The note with it: HCT-15, 48 h. Put shortly: as §1
Assay [1] in a line: Growth inhibition of human EKVX cells after 48 hrs by sulforhodamine B assay. It is filed as functional. Put shortly:
as §1

The test system of a further assay is Malme-3M. Nature of the assay: Growth inhibition of human MALME-3M cells after 48 hrs by sulforhodamine B assay. It counts as functional. In short, it runs like this:
as §1

Another assay concerns UO-31. Nature of the assay: Growth inhibition of human UO31 cells after 48 hrs by sulforhodamine B assay. It counts as functional. The note with it: UO-31, 48 h. Put shortly: (§2)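 Run within the National Cancer Institute 60-cell-line panel. Viability was read by sulforhodamine B staining of total cellular protein, as a measure of cell number rather than metabolic activity. GI50 values were taken from the panel data.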

The subject of another assay is NCI-H23. Nature of the assay: Growth inhibition of human NCI-H23 cells after 48 hrs by sulforhodamine B assay. The following applies: NCI-H23, 48 h. It counts as functional. In short, it runs like this: as §1
For another assay, the system named is SK-MEL-28. The assay is described as follows: Growth inhibition of human SK-MEL-28 cells after 48 hrs by sulforhodamine B assay. The note with it: SK-MEL-28, 48 h. It is filed as functional. In short, it runs like this:
as §1

The test system of another assay is SNB-75. Nature of the assay: Growth inhibition of human SNB75 cells after 48 hrs by sulforhodamine B assay. It is filed as functional. The following applies: SNB-75, 48 h. In short, it runs like this:
as §2

The next assay relates to UACC-62. Nature of the assay: Growth inhibition of human UACC62 cells after 48 hrs by sulforhodamine B assay. The following applies: UACC-62, 48 h. It is filed as functional. Put shortly:
as §2

The next assay concerns OVCAR-3. The assay is described as follows: Growth inhibition of human OVCAR3 cells after 48 hrs by sulforhodamine B assay. It is filed as functional. The following applies: OVCAR-3, 48 h. Put shortly:
as §1

The subject of a further assay is SN12C. The assay is described as follows: Growth inhibition of human SN12C cells after 48 hrs by sulforhodamine B assay. It is filed as functional. Put shortly: as §2
The next assay relates to SF-295. Nature of the assay: Growth inhibition of human SF295 cells after 48 hrs by sulforhodamine B assay. The note with it: SF-295, 48 h. It counts as functional. Put shortly:
as §1

A short description of assay [2]: Growth inhibition of human NCI-ADR-RES cells after 48 hrs by sulforhodamine B assay. It counts as functional. Put shortly:
as §1

The next assay concerns NCI-H460. Nature of the assay: Growth inhibition of human NCI-H460 cells after 48 hrs by sulforhodamine B assay. The following applies: NCI-H460, 48 h. It counts as functional. Put shortly:
as §1

The next assay deals with TK-10. The assay is described as follows: Growth inhibition of human TK10 cells after 48 hrs by sulforhodamine B assay. The following applies: TK-10, 48 h. It counts as functional. Put shortly: as §2
Another assay concerns OVCAR-8. The assay is described as follows: Growth inhibition of human OVCAR8 cells after 48 hrs by sulforhodamine B assay. It counts as functional. The following applies: OVCAR-8, 48 h. In short, it runs like this: as §1
A further assay relates to CCRF-CEM. The assay is described as follows: Growth inhibition of human CCRF-CEM cells after 48 hrs by sulforhodamine B assay. It is filed as functional. Put shortly: as §1
Another assay concerns A549. The assay is described as follows: Growth inhibition of human A549/ATCC cells after 48 hrs by sulforhodamine B assay. It counts as functional. The note with it: A549, 48 h. In short, it runs like this:
as §1

A further assay has as its system HL-60(TB). The assay is described as follows: Growth inhibition of human HL-60(TB) cells after 48 hrs by sulforhodamine B assay. It counts as functional. The following applies: HL-60, 48 h. Put shortly: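 Tested through the National Cancer Institute's NCI-60 cell line panel screen. Viability was read by sulforhodamine B staining, which measures total cellular protein and so reflects cell number rather than metabolic activity. The value is reported as GI50.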

With `Oc1ccc(OCCN(CCOc2ccc(O)cc2)c2ccccc2)cc1`, the GI50 turned out to be 10.5 µM with OVCAR-4; 10 µM with HCT-15; 5.8 µM in assay [1]; 2.2 µM in the assay with Malme-3M; 1.5 µM in the assay with UO-31; 2.1 µM with NCI-H23. Also, the GI50 with SK-MEL-28 was determined as 14.8 µM; in the assay with SNB-75, 5.3 µM; in the assay on UACC-62, 2.9 µM; with OVCAR-3, 4.2 µM; in the assay on SN12C, 4.7 µM; in the assay on SF-295, 2.1 µM. Further, the GI50 was found to be 1.2 µM in [2] and 2.2 µM in the assay on NCI-H460. Moreover, inhibition in the assay with HeLa was half-maximal at 11 µM (IC50).
Consider `CN(CCCOc1ccc(O)cc1)c1ccccc1`, for which the GI50 was 11.7 µM in the assay with OVCAR-4; 8.3 µM in the assay with TK-10; 3.5 µM with HCT-15; 1.5 µM with OVCAR-8; 0.3 µM in the assay on CCRF-CEM; 0.4 µM in the assay on UO-31. Moreover, the GI50 is 3 µM in the assay on NCI-H23; 12.3 µM in the assay with SK-MEL-28; 3 µM in the assay with SNB-75; 2.1 µM with UACC-62; 4 µM with OVCAR-3; 3.1 µM in the assay on SN12C. For the same compound, the GI50 with A549 turned out to be 2.2 µM; in assay [2], 1.5 µM; with HL-60(TB), 0.9 µM. In the assay with HeLa, the IC50 came to 9 µM.
